Compound activity from PubChem BioAssay.
Lipid droplet = hepatic lipid droplet formation modulation. 0.4% of 240,000 active. AID 1656. AML12 mouse hepatocytes, oleate lipid droplets, BODIPY imaging. inhibition, % at 6.5 µM;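 active means lipid droplet intensity inhibited by at least 50%, with more than 500 cells counted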
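material = mouse AML12 hepatocyte cell line, fixed after treatment | also added = 100 µM oleic acid challenge | doses = compound at 6.5 µM only | schedule = overnight exposure | technique = Image-based BODIPY and DAPI two-channel analysis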
MrgX1 antagonist = blocks BAM8-22 activation of human MrgX1 receptor. Q96LB2. MRGX1-HEK293 calcium flux, Fluo-4, BAM8-22 antagonism; stronger effect = lower value. B-score at 10 µM. 1.3% of 310,000 active;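 active means calcium-response B-score plate-corrected more than 3 library SD below zero, starting fluorescence within 5 deviations, no agonist response on first addition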;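 further: peak minus trough fluorescence over baseline after final BAM8-22 challenge near maximal dose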
MrgX1 ag = activates human MrgX1 receptor signaling; Q96LB2; MrgX1-HEK293 cells, Fluo-4 calcium fluorescence, agonist mode; stronger effect = higher value; B-score at 10 µM; 0.44% of 310,000 active; AID 588627;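 active means calcium response B-score plate-corrected fluorescence ratio at least 3 library SD, with starting fluorescence B-score inside 5 SD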
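Material: HEK293 cells stably expressing human MrgX1 receptor | Quantity: 15,000 cells per well | Times: Cells plated overnight, dye loaded 0.5 h 37 °C, 0.5 h room temperature | Measured by: Kinetic Fluo-4 NW fluorescence of intracellular calcium | Control set: Positive and negative controls per plate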
RGS4 pot = potentiators or activators of RGS4; HEK293 M3R/inducible RGS4, carbachol calcium flux Fluo4; stronger effect = lower value; B-score at 10 µM; 0.92% of 310,000 active; AID 463111;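 active means B-score of the integrated calcium signal more than 4 SD below the library mean, with starting fluorescence not abnormally high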;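 further: negative B-score means reduced calcium response which marks RGS4 activation or potentiation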
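Also added: carbachol at ECmax as muscarinic agonist stimulus; Assay system: HEK293 cells with stable M3R and inducible RGS4; Timing: overnight RGS4 induction, 30 min dye load 37 °C, 20 min compound RT; Measured by: Fluo4-AM (2 µM) calcium-flux fluorescence, kinetic read.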
RGS4 block = human RGS4 inhibition; 0.45% of 310,000 active; B-score at 10 µM; HEK293 M3R/RGS4 inducible, Fluo-4 calcium flux; stronger effect = higher value; triggered by carbachol at its EC20; AID 463165;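 active means B-score, a plate-corrected calcium signal, over three deviations above library mean, with baseline fluorescence within five deviations of library mean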;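 further: RGS4 expression induced by doxycycline in cells with stable M3 receptor; B-score is computed from the integrated fluorescence ratio over baseline after carbachol; higher B-score means a larger calcium signal and so more RGS4 inhibition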
Target sequence (P49798 whole entry, looked up): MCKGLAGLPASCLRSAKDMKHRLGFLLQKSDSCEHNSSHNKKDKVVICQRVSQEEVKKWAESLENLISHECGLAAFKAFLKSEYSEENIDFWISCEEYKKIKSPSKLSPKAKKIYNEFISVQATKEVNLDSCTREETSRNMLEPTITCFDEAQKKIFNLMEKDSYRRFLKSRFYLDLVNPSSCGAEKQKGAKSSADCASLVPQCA
MrgX1 allo act = allosterically activates human MrgX1 receptor signaling | Q96LB2 | MrgX1-HEK293, Fluo-4 calcium flux, FDSS; stronger effect = higher value | B-score at 10 µM | 0.63% of 310,000 active | AID 588675;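 active means plate-corrected calcium response at least 3 library SD above typical, normal starting fluorescence, not activating the receptor alone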;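 further: compound read alongside a low EC10 to EC30 dose of BAM8-22 agonist; peak minus trough fluorescence over baseline measured at the second addition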
Starred values were filed as active, the others as inactive; i = inactive; · = not tested or not shown. Only some compounds are listed: those with a hit (about 3.8% of all), similar ones and a draw of the others.

SMILES	Lipid droplet	MrgX1 antagonist	MrgX1 ag	RGS4 pot	RGS4 block	MrgX1 allo act
Cc1c2cnn(CC(=O)NCCCN3CC(C)CC(C)C3)c(=O)c2c(C)n1Cc1ccccc1Cl (configuration not stated)	-25	-6.9*	i	i	i	i
CCCOCc1ccc(O)c2ncccc12	-1	i	i	i	i	i
CC(=O)Oc1cccc(/C=c2\sc3nc(-c4ccco4)nn3c2=O)c1	0	i	i	i	i	i
O=C(NN1C(=O)C2C(c3ccccc3)C=CC(c3ccccc3)C2C1=O)c1cccc(Br)c1 (configuration not stated)	2	i	i	-10*	i	i
CC(=O)Nc1ccc(NC(=O)C(C)Oc2ccc(Cl)cc2Cl)cc1 (configuration not stated)	7	i	i	i	i	i
Nc1nc2ccc(NC(=O)c3ccco3)cc2s1	12	i	i	i	i	i
CCOc1ccc(C=O)cc1CN1CCCCC1	6	-5.8*	i	i	i	i
Cc1cc(C)c2nc(N3CCC(C(=O)NCCCN4CC(C)CC(C)C4)CC3)sc2c1 (configuration not stated)	-3	i	i	-10*	i	i
CCOc1ccc(Br)cc1/C(C)=N\NC1=NCCN1	-33	i	i	-7*	i	i
CC(C)CN1C(=S)SC(C)(C)C1n1oc(=O)n(-c2ccc(Cl)cc2)c1=O (configuration not stated)	-18	i	i	-11*	i	i
O=C(CSc1nnnn1C1CCCC1)Nc1ccccc1F	-3	i	i	i	i	i
CCOC(=O)c1[nH]ncc1CN1CCc2ccc(NC(=O)C3CCCO3)cc2C1 (configuration not stated)	5	i	i	i	i	i
CCOc1ccc(N(CCCCO)C(=S)NC(=O)c2ccc(C)c(Br)c2)cc1	2	i	i	i	i	i
COc1ccc(/C=C(/C(=O)c2ccc(Cl)cc2Cl)n2cncn2)cc1	·	i	35*	i	i	i
Cc1nc(C)c(C(=O)NNS(=O)(=O)c2ccc3ccccc3c2)s1	2	i	i	i	i	i
O=C(CSc1nc2ccccc2nc1N1CCCC1)Nc1ccc(Cl)cc1	8	i	i	i	i	i
O=[N+]([O-])c1ccccc1/C=N\N1CCN(c2ccccc2)CC1	13	i	i	i	i	6.9*
COc1ccccc1N(CC(=O)Nc1c(C)n(C)n(-c2ccccc2)c1=O)S(=O)(=O)c1ccc(C)cc1	5	-5.5*	i	i	i	i
CCc1ccc(NC(=O)[C@@H](NC(=O)[C@@H]2Cc3ccccc3CN2)C(C)CC)cc1 (some centres not stated)	-12	i	i	i	i	i
c1ccc(OCCCCN2CCCCC2)cc1	·	i	i	i	i	i
Cc1ccc(-c2ccc(/C=C(\C#N)C(=O)Nc3cc(C)nn3-c3ccccc3)o2)cc1	-10	i	i	-8.6*	i	i
COc1ccc(-c2ccc(/C=C3\C(=O)N(c4ccccc4)N=C3c3ccccc3)o2)c([N+](=O)[O-])c1	·	i	i	i	i	i
CCN1C(=O)CS/C1=C(\C#N)S(=O)(=O)c1ccccc1	4	i	41*	i	i	i
